The full list was thinned out, with hits kept by preference.
Fibroblast inh – blocks proliferation of human lung fibroblasts. LL 47 human lung fibroblast viability, ATP luminescence; stronger effect = lower value. viability, % at 10 µM. hit rate 1.1% among 85,000;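 active means viability at or below 50% in the single dose screen; inactive means viability above 50%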;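 further: compound exposure lasted 72 h before the ATP readout; 100% = median luminescence of untreated cell-only wells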
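Times – overnight cell rest, 72 h compound treatment at 37 °C · Test system – human lung fibroblast line LL 47, low passage · Amount – 1,150 cells in each well · Controls – cell-only wells, no compound · Doses – 0.1% DMSO in all compound wells · Measured by – CellTiter-Glo luminescence · Buffer or medium – IMEM plus 15% FBS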
HUVEC inhibit – inhibitors of human endothelial cell proliferation; hit rate 1.1% among 86,000; viability, % at 10 µM (by protocol); HUVEC proliferation, CellTiter-Glo luminescence, 72 h; stronger effect = lower value; AID 648;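 active means viability at or below 30%; inactive means viability above 30%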;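 further: 100% = median luminescence of DMSO-only cell control wells on each plate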
HCT116 PTEN-null – PTEN-deleted cell growth suppression | HCT116 PTEN-null viability, CellTiter-Glo, 60 h; stronger effect = lower value | viability, % at 10 µM | hit rate 1.2% among 140,000 | AID 827;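 active means viability at or below a set limit, 4 SD under the median of all tested compounds, cut at about 3.7% in these data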;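 further: PTEN knockout HCT116 line with beta catenin targeted HCT116 as companion control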
bCat KO growth – beta-catenin-lacking colon tumor cell growth suppression; AID 818; HCT116 beta-catenin knockout viability, CellTiter-Glo, 60 h; stronger effect = lower value; hit rate 1.5% among 140,000; viability, % at 10 µM;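 active means viability at or under a set limit, the compound median less 4 SD, cut at about 6% in these data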;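 further: 0% = Hyamine 1622 control at 20 µM and 100% = untreated cell control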
H69AR inhibit – blocks growth of human H69AR lung tumor cells | viability, % at 10 µM | AID 598 | hit rate 6% among 85,000 | H69AR lung tumor viability, ATP luminescence, 72 h; stronger effect = lower value;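 active means viability at or below 40%; inactive means viability above 40%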;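 further: multidrug resistant small cell line overexpressing MRP-1 efflux transporter; 100% = mean luminescence of untreated control wells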
An asterisk follows results filed as active; . = no result given.

SMILES	Fibroblast inh	HUVEC inhibit	HCT116 PTEN-null	bCat KO growth	H69AR inhibit
Cc1ccccc1C(=O)N[C@H](C(=O)OCC(=O)c1ccc[nH]1)C(C)C	.	.	98	94	.
CC(SCC(=O)NC(C)C1CC2CCC1C2)C(=O)O (stereo unspecified)	.	.	104	98	.
O=C(Cn1cc(SCc2cccc(Cl)c2)c2ccccc21)N1CCOCC1	.	.	76	78	.
N#Cc1ccccc1/C=N/Nc1nc(-c2ccccc2)c2cc(Br)ccc2n1	.	.	6	2.1*	.
CC(=O)Nc1nc(C)c(-c2csc(Nc3cccc([N+](=O)[O-])c3)n2)s1	.	.	1.7*	1.8*	.
CN(C)S(=O)(=O)c1cc(NC(=O)COC(=O)c2ccc3c(c2)OCO3)ccc1Cl	.	.	103	98	.
CC1(C)CC(=O)CC(C2(O)C(=O)N(Cc3ccccc3)c3ccccc32)O1 (stereo unspecified)	103	95	10	11	29*
Cc1cc(C)c2ccc(N)nc2c1O	9.4*	76	5	3.8*	14*
Cc1ccc(S(=O)(=O)/N=C(\CCl)N2CCOCC2)cc1	59	77	57	54	1.2*
O=S(=O)(NC1c2cccc3cccc(c23)C1Sc1ncccn1)c1ccccc1 (stereo unspecified)	.	.	43	51	.
COc1cccc2sc(N3CCN(c4nc5ccccc5s4)CC3)nc12	74	26*	2.4*	1.8*	3.2*
Cc1ccc2nc(NCCCO)nc(-c3ccccc3)c2c1	73	64	26	23	8.9*
Cn1c(=O)n(Cc2ccccc2)c(=O)c2c1nc1n2CCCN1Cc1ccccc1	91	92	84	92	32*
CCOC(=O)c1nsnc1NCCSC(=N)N	.	.	86	92	.
CCOC(=O)Cc1sc(N)nc1C	.	.	97	84	.
Cc1cc(C)c(S(=O)(=O)n2ccc(-c3ccc(OCCN(C)c4ccccn4)cc3)n2)c(C)c1	.	.	68	80	.
CN1CCN(Cc2ccc(OCc3ccccc3)cc2)CC1	.	98	95	89	90
COc1ccc(Oc2ccc(/C=C/C(=O)c3cccc(OC)c3)cc2[N+](=O)[O-])cc1	.	.	1.9*	2.0*	.
O=S(=O)(c1ccc2nc(-c3ccccc3)[nH]c2c1)N1CCN(c2ccc(Cl)cc2)CC1	.	.	0.8*	0.9*	.
CCOC(=O)C1=C(Cc2ccc(C)cc2)C(=O)c2ccccc2C1=O	73	18*	78	80	2.0*
CCc1ccc(-c2nc(CN3CCC(C(=O)NCCc4ccc(OC)c(OC)c4)CC3)c(C)o2)cc1	90	55	15	2.0*	69
Nc1c(C(=O)NCCN2CCOCC2)c2nc3ccccc3nc2n1CCc1ccccc1	87	58	22	43	47
COC(=O)c1c(NC(=O)COC(=O)CNC(=O)C2CCCCC2)sc(C)c1C	.	.	87	86	.
Oc1c(Cl)cc(Cl)c2c1NCCC2	88	68	81	69	4.4*
Cc1cc(Cl)c(OCCCNCc2ccccc2)c(Br)c1	.	.	1.2*	1.5*	.
SMILES	Fibroblast inh	HUVEC inhibit	HCT116 PTEN-null	bCat KO growth	H69AR inhibit
COc1ccc(-c2[nH]ncc2-c2cnn(-c3ccccc3)c2)c(O)c1	.	.	75	74	.
CCOC(=O)C1CCCN(C(=O)Cn2sc3nc(C)cc(C)c3c2=O)C1 (stereo unspecified)	83	93	1.7*	14	1.1*
Cc1cc(C(C#N)c2cccc(Cl)c2)n2ncnc2n1 (stereo unspecified)	102	102	93	89	104
Cc1c(C(=O)NC2CC2)oc2ccc(S(=O)(=O)N3CCCCCC3)cc12	89	104	76	72	59
Cc1ccccc1C(=O)Nc1nnc(-c2ccc(F)cc2)o1	85	65	13	12	36*
[O-][N+]1=c2ccc(Nc3ccccc3)cc2=NC12CCCCC2	13*	4.6*	1.1*	1.6*	1.2*
CCOC(=O)c1ccc(N=c2sc(C(=O)OC)cc(=O)n2Cc2ccco2)cc1	69	29*	2.2*	2.2*	1.3*
COc1ccc(/C=C/C(=O)NCC(=O)N/N=C/c2cc(Br)ccc2OCc2ccccc2)cc1	78	46	60	62	7.4*
CCOC(=O)N1CCC(NC(=O)C2CCC(CNS(=O)(=O)c3ccc(OC)cc3)CC2)CC1 (stereo unspecified)	.	73	95	92	6.0*
CCOC(=O)c1oc2ccc(S(=O)(=O)n3nc(-c4ccc(OC)cc4)cc3N)cc2c1C	79	74	26	21	27*
C=CCNc1nc(-c2ccccn2)nnc1-c1ccccc1	14*	12*	15	14	40
Cc1cc(NC(=O)c2cncc(Br)c2)n(-c2ccccn2)n1	99	85	85	103	37*
Cc1nc2cc3nc(C(F)(F)F)[nH]c3cc2[nH]1	.	.	108	85	.
O=C(Nc1ccc(N2CCN(C(=O)c3ccccc3)CC2)cc1)c1cc2ccccc2o1	86	100	17	5.6*	83
COc1cccc(C(=O)Nc2ncc3c(n2)CC(c2ccc(OC)cc2OC)CC3=O)c1 (stereo unspecified)	69	57	16	20	18*
Cc1ccc(C(=O)NCC(=O)OCC(=O)NC2CCS(=O)(=O)C2)cc1C (stereo unspecified)	.	.	93	93	.
O=C(O)C1CCN(c2nc(-c3ccccc3)nc3c2oc2ccccc23)CC1	93	79	90	96	19*
N#CCSc1nc2scc(-c3cccs3)c2c(=O)n1CCc1ccccc1	92	98	90	86	43
COC(=O)/C(=C1/Oc2ccc(C)cc2S1)C(F)(F)F	.	.	104	96	.
Clc1cccc(N/N=C(\Cc2nc3ccccc3[nH]2)c2ccccc2)c1	.	.	54	69	.
O=S1(=O)CCC(NC(=S)N2CCOCC2)C1 (stereo unspecified)	.	.	98	98	.
O=C(Nc1ccccc1Br)C1CC(=O)N(c2ccc3c4c(cccc24)CC3)C1 (stereo unspecified)	.	.	31	33	.
Cc1cc2cc(CN(Cc3ccc4c(c3)OCO4)Cc3nnnn3C3CCCC3)c(=O)[nH]c2cc1C	96	66	71	72	67
O=C(/C=C/c1ccc2c(c1)OCO2)NCCSCc1c(Cl)cccc1Cl	.	.	97	89	.
Cc1ccc(NC(=O)c2ccccc2N(C)S(=O)(=O)c2ccccc2)c(C)c1	.	.	89	88	.
CC(=O)c1ccc(NC(=O)C(C)OC(=O)COc2ccc(C#N)cc2)cc1 (stereo unspecified)	.	.	97	92	.
CCN(CC)c1ccc(C(=O)OCc2cc(=O)oc3cc(O)ccc23)cc1	.	.	0.2*	0.9*	.
COc1ccccc1NC(=S)N(Cc1ccco1)Cc1cc2cccc(C)c2[nH]c1=O	.	.	73	90	.
